# Reference: ChEMBL document CHEMBL4433213, “Investigation on 2',3'-O-Substituted ATP Derivatives and Analogs as Novel P2X3 Receptor Antagonists” (ACS Med Chem Lett, 2019)
# Assays:
# [1] = target: T1, P2X purinoceptor 3 (Mus musculus) (UniProt Q3UR32); experiment: Agonist activity at P2X3R in mouse TG sensory neurons assessed as induction of channel current at 1 uM at -65 mV holding potential by whole cell voltage clamp method relative to alpha,beta-meATP
# T1 sequence (whole entry): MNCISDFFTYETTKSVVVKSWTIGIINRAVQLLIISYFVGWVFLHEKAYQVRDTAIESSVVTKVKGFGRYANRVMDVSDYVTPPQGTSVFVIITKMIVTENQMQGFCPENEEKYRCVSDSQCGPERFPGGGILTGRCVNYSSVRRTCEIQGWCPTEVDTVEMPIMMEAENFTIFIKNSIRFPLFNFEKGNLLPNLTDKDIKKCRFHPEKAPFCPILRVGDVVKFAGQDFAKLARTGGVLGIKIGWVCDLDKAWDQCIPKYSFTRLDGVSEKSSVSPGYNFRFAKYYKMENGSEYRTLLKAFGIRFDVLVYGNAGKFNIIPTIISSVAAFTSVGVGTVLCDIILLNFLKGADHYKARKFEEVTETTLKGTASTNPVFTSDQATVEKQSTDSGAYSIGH
# Homo sapiens = organism: Homo sapiens; experiment: Selectivity ratio of IC50 for human P2X4R transfected in human […] 1321N1 cells to IC50 for human transfected in human 1321N1 cells; format: cell-based
# [2] = target: T1, P2X purinoceptor 3 (Mus musculus); experiment: Antagonist activity at P2X3R in mouse TG sensory neurons assessed as inhibition of P2X3R agonist alpha,beta-meATP-induced current at 1 uM at -65 mV holding potential by whole cell voltage clamp method relative to control
# Summary of the method: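 Mouse trigeminal sensory neurons were recorded by whole-cell patch clamp. Test compound (0.001–10 μM) was applied before 10 μM α,β-meATP, and inhibition of the agonist-evoked P2X3 current was measured. IC50 was taken from concentration–inhibition curves. N = 5–6 cells.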
Activity [1] [%],inhibition [2] [%],SMILES,Ratio IC50 (Homo sapiens)
23,–,CC1(C)O[C@@H]2[C@H](O1)[C@@H](COP(=O)(O)OP(=O)(O)OP(=O)(O)O)O[C@H]2n1cnc2c(N)ncnc21,12
–,25,Nc1ncnc2c1ncn2[C@@H]1O[C@H](COP(=O)(O)OP(=O)(O)OP(=O)(O)O)[C@H]2OCO[C@H]21,–
